Experimental findings from ChEMBL document CHEMBL1155808, “Antitumor activity of bis-indole derivatives” (J Med Chem, 2008) are described below.

Test [1] deals with MCF7. Description: Inhibition of proteasome in human MCF7 cells assessed as effect on stability of BCA2 protein at 10 umol/L in presence of cyclohexamide after 8 hrs by Western blot. The essentials: (§1)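 MCF7 cells, 1×10^6 seeded per well, grown overnight; cycloheximide 100 μmol/L added alone or with MG-132 (10 μmol/L) or compound, total 8 and 16 h; lysates Western blotted with anti-BCA2, anti-C-erbB2 and β-actin antibodies; BCA2 and C-erbB2 levels expressed relative to β-actin by densitometry.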
(In general: A western blot detects proteins with antibodies after separation by electrophoresis.)

The subject of test [2] is MCF7. In words: Cytotoxicity against human MCF7 cells. The class given is functional, cell-based.
Test [3] has as its system MDA-MB-231. Description: Cytotoxicity against human MDA-MB-231 cells. The class given is functional, cell-based.
For test [4], the system named is MCF7. In words: Inhibition of proteasome in human MCF7 cells assessed as effect on stability of BCA2 protein at 1 umol/L in presence of cyclohexamide after 8 hrs by Western blot. The method, boiled down: as §1
For test [5], the system named is MCF7. Description: Inhibition of proteasome in human MCF7 cells assessed as increase in stability of BCA2 protein at 10 umol/L in presence of cyclohexamide after 16 hrs by Western blot. The method, boiled down: as §1
Test [6] is described as follows: Inhibition of plasma membrane electron transport pathway in human HL60 cells at 200 uM by WST1 reduction assay. The class given is cell-based. The settings on record: HL-60. On the technique in general: Tetrazolium dyes change colour on reduction, which living cells bring about.
Test [7] in a line: Cytotoxicity against human ovarian cancer cells. The settings on record: Cancer cell lines; for TGI: read-out: pTGI (converted). The class given is functional.
A short description of test [8]: Cytotoxicity against human central nervous system cancer cells. The class given is functional. The settings on record: Cancer cell lines; for CC50: read-out: pLC50 (the source's name) (converted); for TGI: read-out: pTGI (converted). The method, boiled down: (§2)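 NCI 60-cell-line human tumour screen, with subpanels for leukemia, melanoma, lung, colon, kidney, ovary, breast, prostate and CNS. Compounds were dissolved in DMSO and tested at five ten-fold dilutions, highest 10^-4 M (10^-3 M for some). Endpoints were GI50, TGI and LC50, reported as negative log molar. Some compounds were assayed once, others two or three times.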

Test [9] concerns HEL. In words: Antiproliferative activity against human HEL cells after 48 hrs by MTT assay. The class given is functional, cell-based.
Test [10] can be described thus: Cytotoxicity against human Non-small cell lung carcinoma cells. The class given is functional. The settings on record: for TGI: read-out: pTGI (converted). The essentials: as §2
Test [11] in a line: Cytotoxicity against human melanoma cells. The class given is functional. The settings on record: Melanoma cell; for CC50: read-out: pLC50 (the source's name) (converted); for TGI: read-out: pTGI (converted).
Test [12] is described as follows: Cytotoxicity against human leukemia cells. The class given is functional. The settings on record: Leukemia cell; for CC50: read-out: pLC50 (the source's name) (converted); for TGI: read-out: pTGI (converted). The essentials: as §2
Test [13] in a line: Cytotoxicity against human breast cancer cells. The class given is functional. The settings on record: Cancer cell lines; for TGI: read-out: pTGI (converted). The method, boiled down: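 MTT cytotoxicity assay in breast cancer cell lines; proliferation expressed as percent growth inhibition relative to vehicle-treated control cells; IC50 reported.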
The test system of test [14] is B1647. Description: Antiproliferative activity against human B1647 cells after 48 hrs by MTT assay. The class given is functional, cell-based.
Test [15] is described as follows: Inhibition of plasma membrane electron transport pathway in human HL60 cells by WST1 reduction assay. The class given is cell-based. The settings on record: HL-60. The essentials:
(§3)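 Cells at 10^5 per well in 0.1 ml pretreated 30 min with compound in DMSO (<0.1% final), then WST-1/mPMS added (final 500 µM and 20 µM); WST-1 reduction followed in real time at 450 nm; averages ± S.E.M. of four independent experiments.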

Test [16] has as its system Mo7e. In words: Antiproliferative activity against human Mo7e cells after 48 hrs by MTT assay. The class given is functional, cell-based.
A short description of test [17]: Cytotoxicity against human renal cancer cells. The class given is functional. The settings on record: Cancer cell lines; for CC50: read-out: pLC50 (the source's name) (converted); for TGI: read-out: pTGI (converted). The essentials:
as §2

Test [18] can be described thus: Inhibition of plasma membrane electron transport pathway in mitochondrial gene-knockout human HL60p'0 cells by WST1 reduction assay. The essentials: as §3
Test [19] is described as follows: Cytotoxicity against human mitochondrial gene-knockout human HL60p'0 cells after 48 hrs by MTT assay. The class given is functional, cell-based.
Test [20] deals with HL-60. Description: Cytotoxicity against human HL60 cells after 48 hrs by MTT assay. The class given is functional, cell-based. The settings on record: HL-60, 48 h.
A short description of test [21]: Cytotoxicity against human prostate cancer cells. The settings on record: Cancer cell lines; for TGI: read-out: pTGI (converted). The class given is functional. The essentials:
as §2

Test [22] is described as follows: Cytotoxicity against human colon cancer cells. The class given is functional. The settings on record: Cancer cell lines; for TGI: read-out: pTGI (converted). The method, boiled down:
as §2

A short description of test [23]: Inhibition of plasma membrane electron transport pathway in human B1647 cells by WST1 reduction assay. The class given is cell-based. The method, boiled down:
as §3

Test [24] is described as follows: Inhibition of plasma membrane electron transport pathway in human HEL cells by WST1 reduction assay. The class given is cell-based. The essentials: as §3
The nature of test [25]: Inhibition of plasma membrane electron transport pathway in human Mo7e cells by WST1 reduction assay. The class given is cell-based. The essentials: as §3
The mark [26] stands for this setting: read-out: pLC50 (the source's name) (converted).

The source made the active and inactive calls. The rule behind the calls is not given here. Where a SMILES comes first, the peptide text is derived from it. The star is where a group is joined. Cbz = O=C(OCc1ccccc1)*

As usually defined, the IC50 is the concentration at which inhibition is half-maximal. Higher therefore signals a need for much substance. Regarding `CC(C)C[C@@H](C=O)NC(=O)[C@H](CC(C)C)NC(=O)[C@H](CC(C)C)NC(=O)OCc1ccccc1` [MG-132] (Cbz-Leu-Leu-Leu-aldehyde), the result in test [1] was Active. In addition, the IC50 stood at 0.3 µM in test [2] and 0.25 µM in test [3]. For the same molecule, the outcome in [4] was inactive. Also, the fold change (FC) in test [5] was greater than 10.
In general, GI50 refers to the concentration that inhibits growth by half. In the case of `CC(=O)n1c(=O)/c(=C/c2c[nH]c3ccccc23)n(C(C)=O)c(=O)/c1=C/c1c[nH]c2ccccc12`, in [6], the result was inactive. In addition, the 50% growth inhibitory concentration (GI50) in test [7] was 79.4 µM; in [8] it was 75.9 µM; in test [10] it was 85.1 µM; in test [11], 87.1 µM; in test [12], 93.3 µM; in [13], 66.1 µM. Besides, the GI50 in test [17] is 29.5 µM. For the same molecule, the outcome in test [9], in [14] and in test [16] was Active. The half-maximal inhibitory concentration (IC50) in test [15] and in [18] was greater than 117 µM throughout.
Regarding `O=C1Nc2ccc(Cl)cc2/C1=C\c1cccc(/C=C2/C(=O)Nc3ccc(Cl)cc32)n1`, the half-maximal inhibitory concentration (IC50) is 3 µM in [19], 3 µM in test [20], greater than 117 µM in test [15] and greater than 117 µM in test [18]. The concentration for 50% growth inhibition (GI50) in test [7] is 1.26 µM; in test [8] it was 0.891 µM; in [21] it was 1.51 µM; in test [10], 1.74 µM; in [11] it was 0.692 µM; in test [12], 0.661 µM. Moreover, the 50% growth inhibitory concentration (GI50) is 0.933 µM in [22], 1.12 µM in [13] and 1.26 µM in [17]. Further, the CC50 is 17.8 µM in test [7] (setting [26]); 14.8 µM in test [8]; 24.5 µM in [21] (setting [26]); 20 µM in test [10] (setting [26]); 7.94 µM in test [11]; 47.9 µM in test [12]. For the same molecule, the values for the CC50 in test [22] (setting [26]), in [13] (setting [26]) and in [17] were 15.1 µM, 22.9 µM and 7.59 µM, respectively. Moreover, the TGI in test [7] is 4.17 µM; in [8], 2.75 µM; in test [21], 6.61 µM; in test [10], 4.37 µM; in test [11], 1.91 µM; in [12] it was 4.9 µM. In addition, the TGI in [22] is 2.57 µM; in [13], 4.17 µM; in test [17] it was 2.95 µM. Besides, the result in test [9], in test [14] and in [16] was Active.
Consider `O=C1Nc2ccc(O)cc2/C1=C\c1cccc(/C=C2/C(=O)Nc3ccc(O)cc32)n1`, for which the GI50 is 83.2 µM in test [7]; 40.7 µM in test [8]; 20 µM in [21]; 33.9 µM in [10]; 83.2 µM in test [11]; 17.4 µM in test [12]. Moreover, the GI50 in test [22] was 38.9 µM; in test [13], 40.7 µM; in test [17] it was 34.7 µM. Further, the IC50 in test [23] is 40 µM; in [24] it was 40 µM; in [25], 40 µM; in test [15] it was greater than 117 µM; in [18], greater than 117 µM. Further, the outcome in test [9], in [14] and in test [16] was Active. For the same molecule, the CC50 in test [12] was 93.3 µM; in test [17], 95.5 µM. Also, the values for the TGI in [12], in test [13] and in test [17] were 55 µM, 85.1 µM and 69.2 µM, respectively.
On to `CN(C)c1ccc2c(c1)/C(=C\c1cccc(/C=C3/C(=O)Nc4ccc(N(C)C)cc43)n1)C(=O)N2`, for which the outcome in test [6] was inactive. Besides, the 50% growth inhibitory concentration (GI50) was 7.59 µM in test [7]; 4.37 µM in test [8]; 3.55 µM in [21]; 5.25 µM in test [10]; 4.37 µM in test [11]; 2.34 µM in test [12]. For the same molecule, the 50% growth inhibitory concentration (GI50) in [22] was 6.76 µM; in test [13], 6.03 µM; in test [17] it was 8.71 µM. Moreover, the CC50 in test [8] was 89.1 µM; in test [11] it was 60.3 µM. In addition, the TGI in test [8] was 44.7 µM; in test [21], 29.5 µM; in test [10], 43.7 µM; in test [11], 30.2 µM; in [12], 9.55 µM; in test [22], 38.9 µM. Moreover, in test [13], the TGI is 69.2 µM. Besides, the result in [9], in test [14] and in test [16] was Active. The IC50 in [15] and in test [18] was greater than 117 µM each time.
Regarding `CN1C(=O)/C(=C/c2cccc(/C=C3/C(=O)N(C)c4ccccc43)n2)c2ccccc21`, in test [6], the result was inactive. Further, the concentration for 50% growth inhibition (GI50) in test [7] was 10 µM; in [8], 7.59 µM; in [21], 13.5 µM; in [10], 12 µM; in test [11] it was 4.9 µM; in test [12], 3.09 µM. Also, the GI50 in test [22] is 10 µM; in [13], 8.91 µM; in test [17] it was 10 µM. Moreover, the TGI is 29.5 µM in [7]; 29.5 µM in test [8]; 30.2 µM in test [10]; 22.4 µM in [11]; 28.2 µM in [22]; 33.1 µM in test [13]. In [17], the TGI is 23.4 µM. Besides, the CC50 in [8] is 50.1 µM; in [11], 43.7 µM; in test [17] it was 46.8 µM. For the same molecule, the result in test [9], in test [14] and in test [16] was Active. Further, the 50% inhibitory concentration (IC50) in [15] and in test [18] was greater than 117 µM each time.
Regarding `O=c1[nH]/c(=C\c2c[nH]c3ccccc23)c(=O)[nH]/c1=C\c1c[nH]c2ccccc12`, in [6], the result was inactive. Moreover, the concentration for 50% growth inhibition (GI50) in test [8] was 64.6 µM; in [10] it was 97.7 µM; in test [11], 55 µM; in test [13] it was 64.6 µM; in [17], 70.8 µM. Also, the outcome in test [9], in test [14] and in test [16] was Active. Also, the half-maximal inhibitory concentration (IC50) in test [15] and in test [18] was greater than 117 µM in each case.
Consider `O=C1Nc2ccc(C(=O)O)cc2/C1=C\c1cccc(/C=C2/C(=O)Nc3ccc(C(=O)O)cc32)n1`, for which the outcome in test [6] was inactive. The GI50 is 72.4 µM in test [8] and 6.17 µM in [12]. Also, the TGI was 87.1 µM in test [8] and 21.4 µM in test [12]. Also, the outcome in [9], in [14] and in test [16] was Active. The CC50 in test [12] is 34.7 µM. Further, the IC50 in test [15] and in test [18] was greater than 117 µM in each case.
